CendR NRP1 mod = modulators of CendR peptide binding to NRP-1, primary screen, biochemical, fluorescence polarization, uHTS. Neuropilin-1 (Homo sapiens), O14786. FAM-RPARPAR peptide binding to NRP-1. inhibition, % at 25 µM. 360,000 tested, 0.85% active;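 active means inhibition or corrected inhibition above about 18%, plus a signal ratio from 0.5 to 1.5, limit read from the data, passing the limit was not always enough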
SENP8 block-1 = SENP8 protease inhibitors, primary screen, biochemical, luminescence; Sentrin-specific protease 8 (Homo sapiens), Q96LD8; purified SENP8, Z-RLRGG-aminoluciferin cleavage; inhibition, % at 10 µM; 330,000 tested, 1.2% active; in the data active means inhibition above about 50%
SENP8 block-2 = human SENP8 protease inhibitors, primary screen, biochemical, fluorescence, Nedd8 protein substrate, uHTS; inhibition, % at 20 µM; recombinant SENP8; 360,000 tested, 0.64% active; Sentrin-specific protease 8 (Homo sapiens), Q96LD8; in the data active means inhibition mostly above about 40%, no sharp cut-off; inactive means mostly below about 27%
SENP6 block = SENP6 protease inhibitors, primary screen, biochemical, luminescence, uHTS; inhibition, % at 10 µM; Sentrin-specific protease 6 (Homo sapiens), Q9GZR1; Recombinant SENP6 catalytic domain, aminoluciferin luminescence; 330,000 tested, 1.8% active;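 active means inhibition above about 50% at the single tested dose, limit read from the data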;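 further: plate controls were DMSO wells with enzyme for no effect and DMSO wells lacking enzyme for full effect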
Target sequence (Q9GZR1 628-1112 limits assumed): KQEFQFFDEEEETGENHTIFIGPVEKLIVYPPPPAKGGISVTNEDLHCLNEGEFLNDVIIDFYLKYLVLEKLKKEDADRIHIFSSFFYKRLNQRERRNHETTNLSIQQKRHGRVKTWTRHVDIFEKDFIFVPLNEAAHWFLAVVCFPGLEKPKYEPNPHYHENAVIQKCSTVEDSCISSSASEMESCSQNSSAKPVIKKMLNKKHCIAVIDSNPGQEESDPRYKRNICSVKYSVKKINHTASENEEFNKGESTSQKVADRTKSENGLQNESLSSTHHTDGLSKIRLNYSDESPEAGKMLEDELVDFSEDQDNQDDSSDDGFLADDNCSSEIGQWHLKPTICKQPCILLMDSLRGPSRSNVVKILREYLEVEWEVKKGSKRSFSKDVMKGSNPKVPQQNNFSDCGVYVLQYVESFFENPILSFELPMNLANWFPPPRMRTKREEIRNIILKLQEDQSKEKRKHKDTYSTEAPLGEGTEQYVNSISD
SENP1 FRET inh = human SENP1 catalytic domain inhibitors, primary screen, biochemical, FRET, uHTS; Sentrin-specific protease 1 (Homo sapiens), Q9P0U3; recombinant SENP1 catalytic domain, CyPet-SUMO1-YPet FRET cleavage; inhibition, % at 10 µM; 360,000 tested, 0.21% active; AID 624204, 2012;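 active means inhibition at least 30% at 10 µM, raw YFP signal under a set limit, fluorescence ratio 0.5 to 1.5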;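 further: 0% = enzyme with DMSO and 100% = no enzyme wells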
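Test system: human SENP1 catalytic domain; medium: Tris pH 8 buffer plus EDTA, NaCl, BME, BSA, NP40, catalase; incubation: 50 min reaction at room temperature; technique: FRET, CFP and YFP emission; controls: no-enzyme low control and enzyme-plus-DMSO high control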
SENP7 block = SENP7 protease inhibitors, primary screen, biochemical, luminescence, uHTS; Sentrin-specific protease 7 (Homo sapiens), Q9BQF6; recombinant SENP7, Z-RLRGG-aminoluciferin luminescence, 40 min; inhibition, % at 5 µM; 330,000 tested, 1.5% active;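 active means inhibition above about 50% at the single test dose, limit read from the data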;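 further: plate controls were DMSO with enzyme for no effect and no enzyme buffer wells for full effect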
SENP8 conf = SENP8 protease inhibitors, retest, confirmation, biochemical, luminescence, single concentration; shares compounds with SENP7 block; AID 488912, 2010; inhibition, % at 12.5 µM; Recombinant SENP8, Z-RLRGG-aminoluciferin luminescence, 60 min; 6,200 tested, 40% active;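 active means mean inhibition across replicates above about 50%, limit read from the data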
SENP6 confirm = SENP6 protease inhibitors, confirmation, biochemical, luminescence, single concentration; shares compounds with SENP7 block; recombinant SENP6, Z-RLRGG-aminoluciferin luminescence; inhibition, % at 12.5 µM; 6,200 tested, 58% active
SENP7 confirm = SENP7 protease inhibitors, retest, confirmation, biochemical, luminescence, single concentration | inhibition, % at 12.5 µM | shares compounds with SENP7 block | recombinant SENP7, Z-RLRGG-aminoluciferin luminescence, 40 min | 6,200 tested, 69% active
Casp3 SENP sel = caspase-3 protease inhibitors, confirmation, selectivity assay for SENP inhibitor project, biochemical, single concentration | 6,200 tested, 60% active | inhibition, % at 12.5 µM | shares compounds with SENP7 block | purified caspase-3, Z-DEVD-aminoluciferin luminescence, 60 min;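 active means mean inhibition above about 50%, limit read from the data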;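 further: plate controls were enzyme with DMSO for no effect and wells without caspase-3 for full effect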
Target sequence (P42574 28-227 limits assumed): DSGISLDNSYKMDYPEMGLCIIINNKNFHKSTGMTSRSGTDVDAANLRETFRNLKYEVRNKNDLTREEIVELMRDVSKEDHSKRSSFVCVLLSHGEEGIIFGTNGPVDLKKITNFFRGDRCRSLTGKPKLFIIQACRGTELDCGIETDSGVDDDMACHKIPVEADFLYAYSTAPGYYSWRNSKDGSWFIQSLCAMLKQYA
SENP luc ctr = interferes with luciferase luminescence in SENP counter-screen | shares compounds with SENP7 block | Pre-incubated SENP8/Z-RLRGG-aminoluciferin, luciferase luminescence interference | inhibition, % at 12.5 µM | 6,200 tested, 39% active;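 active means mean inhibition above about 50% when retested at one dose, limit read from the data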;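 further: plate controls were DMSO wells with completed reaction for no effect and substrate without enzyme for full effect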
* hit, by the source's call; · = not tested or not shown. Most compounds without a hit are left out; they make up all but 3.3% or so of the library.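 How the source made its calls, unless noted: active means mean inhibition above about 50% in the one-dose retest (limit read from the data); inactive means the rest.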

SMILES | CendR NRP1 mod | SENP8 block-1 | SENP8 block-2 | SENP6 block | SENP1 FRET inh | SENP7 block | SENP8 conf | SENP6 confirm | SENP7 confirm | Casp3 SENP sel | SENP luc ctr
Cn1c(=O)c2c(nc(NCC3CCCO3)n2C)n(C)c1=O (configuration not stated) | 13 | -2 | 3 | 7 | 2 | 51* | 4 | 6 | 12 | 8 | 3
O=C(Nc1ccc(F)cc1)C(=O)c1c(O)[nH]c2ccc([N+](=O)[O-])cc12 | 9 | 53* | 36 | 75* | 3 | 4 | 66* | 68* | 91* | 74* | 36
O=C1C(=C(O)c2ccccc2)C(=O)c2ccccc21 | 16 | 47 | 66* | 74* | 7 | -2 | 9 | 10 | -1 | 0 | -5
CCN(CC)c1nc(N)c2c(N)nc(OC)cc2c1C#N | -17 | 51* | -487 | 76* | -43 | 41 | 7 | 12 | 9 | -3 | 8
CC1(C(=O)Nc2cccc3ncccc23)CCN1C(=O)Cc1ccc(-c2ccccc2)cc1 (configuration not stated) | -9 | · | -278 | · | 0 | · | · | · | · | · | ·
CCCCS/C(N)=N/N=C/c1cc(C)ccc1O | 4 | -9 | 11 | -20 | -1 | -6 | · | · | · | · | ·
CCOc1ccc(NC(=O)c2nsc(Cl)c2Cl)cc1 | -6 | 18 | 27 | -33 | 1 | 35 | · | · | · | · | ·
COc1cccc(C(=O)Nc2ccc3c(c2)OCO3)c1OC | 5 | 33 | 16 | 55* | 0 | 37 | 27 | 25 | 73* | 73* | 54*
O=[N+]([O-])c1ccc(N/N=C/c2cccnc2)cc1 | -22 | 3 | -93 | 32 | -25 | 5 | · | · | · | · | ·
COc1ccc(-c2nn3c(=O)c(C)nnc3s2)cc1 | -8 | 0 | -194 | 1 | -5 | -3 | · | · | · | · | ·
Cc1ccc(OCC(=O)NCc2cccs2)cc1 | 5 | -2 | 11 | 9 | 0 | 3 | · | · | · | · | ·
CC(Nc1ccc(Br)cc1)C(=O)NC(=O)NC1CCCCC1 (configuration not stated) | 4 | · | 8 | · | 1 | · | · | · | · | · | ·
CCc1nc(SCC(=O)NC2CCCC2)c2oc3ccccc3c2n1 | -16 | -8 | 2 | -20 | 2 | -2 | · | · | · | · | ·
c1ccc2nc3c(nc2c1)[nH]c1ccccc13 | 2 | 60* | -214 | 29 | -58 | 75* | 22 | 71* | 92* | 76* | 15
Cc1ccc2nc3n(c(=O)c2c1)-c1ccc(Cl)cc1C(=O)NC3CC(C)C (configuration not stated) | · | 4 | · | -19 | · | 5 | · | · | · | · | ·
O=C(C[C@@H]1CC[C@@H](NC(=O)Nc2cccc(F)c2)[C@@H](CO)O1)NCC1CCCCC1 | 8 | · | 11 | · | 1 | · | · | · | · | · | ·
Clc1nnc(N/N=C/c2ccccc2)c2ccccc12 | 0 | 74* | 9 | 94* | 2 | 90* | 16 | 39 | 65* | 36 | 21
O=C(Nc1ccc2c(c1)OCCO2)c1ccc(Cl)cc1 | 2 | 59* | 3 | 81* | 1 | 73* | 46 | 75* | 92* | 76* | 14
CC(c1ccon1)N(C)C(=O)c1cccc(OC2CCN(S(C)(=O)=O)CC2)c1 (configuration not stated) | 4 | · | 9 | · | 0 | · | · | · | · | · | ·
N=C1/C(=C/c2ccc(-c3cccc(C(=O)O)c3)o2)C(=O)N=C2SC=C(c3ccccc3)N12 | -143 | 46 | -30 | 65* | -23 | 11 | 26 | -1 | -8 | 3 | 4
O=c1[nH]c(Nc2ccc(F)cc2)cc2ccccc12 | -22 | 85* | -273 | 85* | -45 | 92* | 52* | 76* | 48 | 10 | 9
Cc1cccc(C)c1NC(=O)C1(C)CSCC(=O)N1Cc1cccc(C(F)(F)F)c1 (configuration not stated) | 3 | · | 4 | · | 1 | · | · | · | · | · | ·
COc1ccc(C2(C(=O)N3CCCC3)CCOCC2)cc1OC | 3 | 1 | 20 | 5 | 1 | 4 | · | · | · | · | ·
Cc1c(NC(=O)C2(c3ccccc3)CCCC2)c(=O)n(-c2ccccc2)n1C | 16 | -7 | 22 | 19 | 4 | -6 | · | · | · | · | ·
CSc1ccccc1C(=O)Nc1cc(C)cc(C)c1 | -4 | -5 | 28 | 19 | 1 | 3 | · | · | · | · | ·
SMILES | CendR NRP1 mod | SENP8 block-1 | SENP8 block-2 | SENP6 block | SENP1 FRET inh | SENP7 block | SENP8 conf | SENP6 confirm | SENP7 confirm | Casp3 SENP sel | SENP luc ctr
O=C(NCCc1ccccc1)c1ccc2c(c1)OCCCO2 | -2 | 78* | 6 | 85* | 0 | 83* | 86* | 86* | 98* | 93* | 85*
O=C(Nc1cccnc1Cl)c1noc2c1CCc1ccccc1-2 | -6 | -5 | 15 | 31 | 0 | 65* | 3 | 7 | 24 | 20 | 7
CNC(=O)OCc1nc(SSC(C)(C)C)n(C)c1COC(=O)NC | 0 | · | 8 | · | 3 | · | · | · | · | · | ·
c1ccc2oc(-c3ccc4nc[nH]c4c3)nc2c1 | 17 | 25 | -305 | 35 | 1 | 60* | 52* | 50* | 74* | 57* | 44
CN(Cc1nc(-c2cccnc2)no1)S(=O)(=O)c1ccc(Br)cc1 | 3 | -4 | 18 | 15 | -1 | 3 | · | · | · | · | ·
Cc1cc2nc(-c3cccnc3SCC(=O)NC(C)C)[nH]c2cc1C | -2 | 82* | -371 | 90* | -6 | 87* | 86* | 85* | 98* | 88* | 9
O=[N+]([O-])c1ccc2nc(-c3ccc(Cl)cc3)[nH]c2c1 | 11 | 54* | -385 | 75* | -5 | 63* | 68* | 72* | 87* | 50* | 49
CC(=O)c1ccc(NC(=O)c2cc3ccccc3o2)cc1 | -7 | -19 | 8 | -4 | 0 | 3 | · | · | · | · | ·
